Test results from ChEMBL document CHEMBL4699424, “New chemical agents based on adamantane-monoterpene conjugates against orthopoxvirus infections” (RSC Med Chem, 2020).

Legend:
Vaccinia virus [1] = experiment: Antiviral activity against Vaccinia virus; assay type: functional, organism-based; settings: Orthopoxvirus vaccinia
[2] = Selectivity index, ratio of CC50 for African green monkey Vero cells to IC50 for Vaccinia virus Copenhagen infected in African green monkey Vero cells assessed as reduction in cell survival incubated for 4 days by neutral dye based colorimetric analysis; assay type: toxicity; settings: read-out: Ratio CC50/IC50
Vaccinia virus [3] = experiment: Antiviral activity against Vaccinia virus Copenhagen infected in African green monkey Vero cells assessed as reduction in cell survival incubated for 4 days by neutral red dye based colorimetric analysis; assay type: functional, organism-based; settings: Orthopoxvirus vaccinia, 96 h
[4] = Cytotoxicity against African green monkey Vero cells assessed as […]; assay type: cell-based; settings: chlorocebus sabaeus
Summary of the method: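 Uninfected Vero monolayers in DMEM with 2% serum, given 8 three-fold compound dilutions starting at 1, 10 or 100 μg ml–1. Cell viability read by neutral red uptake: dye 1.5 h, washes, lysis, OD. CC50, the concentration causing 50% cell death, calculated from OD values.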

Ectromelia virus = experiment: Antiviral activity against Ectromelia virus K-1 infected in African green monkey Vero cells assessed as reduction in cell survival incubated for 4 days by neutral red dye based colorimetric analysis; assay type: functional; settings: K-1, Vero, 96 h
Cowpox virus = experiment: Antiviral activity against Cowpox virus Grishak infected in African green monkey Vero cells assessed as reduction in cell survival incubated for 4 days by neutral red dye based colorimetric analysis; assay type: functional, organism-based; settings: 96 h
[5] = Selectivity index, ratio of CC50 for African green monkey Vero cells to IC50 for Cowpox virus Grishak infected in African green monkey Vero cells assessed as reduction in cell survival incubated for 4 days by neutral dye based colorimetric analysis; assay type: toxicity; settings: read-out: Ratio CC50/IC50
[6] = Selectivity index, ratio of CC50 for African green monkey Vero cells to IC50 for Ectromelia virus K-1 infected in African green monkey Vero cells assessed as reduction in cell survival incubated for 4 days by neutral dye based colorimetric analysis; assay type: toxicity; settings: read-out: Ratio CC50/IC50
Vaccinia virus [7] = experiment: Antiviral activity against Vaccinia virus assessed as reduction in viral reproduction at 2 ug/ml after 3 hrs relative to control; assay type: functional, Orthopoxvirus vaccinia; design: scale not given: the % may be the effect or the level left; settings: dose 2 µg/ml
Vaccinia virus [8] = experiment: Antiviral activity against Vaccinia virus assessed as reduction in viral reproduction at 2 ug/ml relative to control; assay type: functional, Orthopoxvirus vaccinia; design: scale not given: the % may be the effect or the level left; settings: dose 2 µg/ml

Compound | selectivity ratio at 96 h [2] | IC50 (Vaccinia virus [3]) [µM] | CC50 [4] [µM] | other results
CC1(C)[C@H]2CC[C@]1(C)[C@H](OC(=O)CCN1CCOCC1)C2 |  |  |  | IC50 (Vaccinia virus [1]): 3.5 µM
CC1CCN(CC(=O)N[C@@H]2C[C@H]3CC[C@]2(C)C3(C)C)CC1 |  |  |  | IC50 (Vaccinia virus [1]): 2.5 µM
C=C(C)[C@@H]1CC=C(CNC(=O)C23CC4CC(CC(C4)C2)C3)CC1 | 26 | 12.3 | 319 | 
CC1(C)[C@H]2CC[C@](C)(C2)[C@H]1NC(=O)C12CC3CC(CC(C3)C1)C2 | 22 | 14.4 | 317 | 
CC1=CC[C@H](CCNC(=O)C2C3CC4CC(C3)CC2C4)C1(C)C (some centres undefined) | 122 | 2.6 | 317 | 
CC1(C)[C@H]2CC=C(CNC(=O)C3C4CC5CC(C4)CC3C5)[C@@H]1C2 (some centres undefined) | 267 | 4.6 | 1230 | IC50 (Ectromelia virus): 12.6 µM; IC50 (Cowpox virus): 15 µM; selectivity ratio at 96 h [5]: 82; selectivity ratio at 96 h [6]: 97
CC(C)=CCCC(C)CC(=O)NC1C2CC3CC(C2)CC1C3 (centres undefined) | 22 | 14.8 | 330 | 
O=C1Nc2ccccc2/C1=N\NC(=S)NC1C2CC3CC(C2)CC1C3 (centres undefined) |  |  |  | Activity (Vaccinia virus [7]): 42%
CC(C)=CCC[C@H](C)CCNC(=O)C12CC3CC(CC(C3)C1)C2 | 5 | 3.6 | 18.1 | 
CC1=CC[C@H](CCNC(=O)C23CC4CC(CC(C4)C2)C3)C1(C)C | 126 | 2.5 | 317 | 
CC(C)=CCC/C(C)=C/CNC(=O)C12CC3CC(CC(C3)C1)C2 | 3 | 5.9 | 18.9 | 
CC(C)=CCCC(C)CC(=O)NC12CC3CC(CC(C3)C1)C2 (centres undefined) | 12 | 3.1 | 37 | 
CC(C)=CCC/C(C)=C\CNC(=O)C12CC3CC(CC(C3)C1)C2 |  |  | 12.9 | 
CC1(C)[C@H]2CC=C(CCNC(=O)C3C4CC5CC(C4)CC3C5)[C@@H]1C2 (some centres undefined) | 85 | 4.4 | 372 | IC50 (Ectromelia virus): 9.5 µM; IC50 (Cowpox virus): 12.5 µM; selectivity ratio at 96 h [5]: 30; selectivity ratio at 96 h [6]: 39
CC1(C)[C@H]2CC=C(CCNC(=O)C34CC5CC(CC(C5)C3)C4)[C@@H]1C2 | 417 | 1.8 | 750 | IC50 (Ectromelia virus): 1.6 µM; IC50 (Cowpox virus): 4.1 µM; selectivity ratio at 96 h [5]: 183; selectivity ratio at 96 h [6]: 469
CC1(C)[C@@H]2CC[C@@]1(CS(=O)(=O)NC1C3CC4CC(C3)CC1C4)C(=O)C2 (some centres undefined) | 160 | 0.6 | 95.8 | 
CC1(C)[C@@H]2CC[C@@]1(C)[C@H](NC(=O)C13CC4CC(CC(C4)C1)C3)C2 | 30 | 10.6 | 317 | 
CC(C)CCCC(C)CCNC(=O)C1C2CC3CC(C2)CC1C3 (centres undefined) | 5 | 2.8 | 13.7 | 
CC1(C)[C@H]2CC=C(C(=O)NC3C4CC5CC(C4)CC3C5)[C@@H]1C2 (some centres undefined) | 325 | 2.5 | 812 | IC50 (Ectromelia virus): 1.7 µM; IC50 (Cowpox virus): 7.2 µM; selectivity ratio at 96 h [5]: 113; selectivity ratio at 96 h [6]: 477
O=C(NC12CC3CC(CC(C3)C1)C2)C(c1ccccc1)c1ccccc1 |  |  |  | Activity (Vaccinia virus [8]): 72%
CC1(C)[C@H]2CC=C(CNC(=O)C34CC5CC(CC(C5)C3)C4)[C@@H]1C2 | 1120 | 1.7 | 1910 | IC50 (Ectromelia virus): 2.7 µM; IC50 (Cowpox virus): 4.7 µM; selectivity ratio at 96 h [5]: 406; selectivity ratio at 96 h [6]: 707
CC1(C)[C@H]2CC=C(C(=O)NC34CC5CC(CC(C5)C3)C4)[C@@H]1C2 | 11 | 0.7 | 7.9 | 
CC(C)CCCC(C)CCNC(=O)C12CC3CC(CC(C3)C1)C2 (centres undefined) |  |  | 17.3 | 
CC1(C)[C@@H]2CC[C@@]1(CS(=O)(=O)NC13CC4CC(CC(C4)C1)C3)C(=O)C2 | 71 | 2.3 | 164 | 
O=C(NN1C(=O)C2C3C=CC(C4CC34)C2C1=O)c1ccc(C(F)(F)F)cc1 (centres undefined) | 128000 | 0.01 | 1280 | 
Nc1ccn(C[C@@H](CO)OCP(=O)(O)O)c(=O)n1 [CIDOFOVIR] | 12 |  |  | 
